Bioassay records from PubChem BioAssay.
ALR H2O2 inh – blocks human ALR sulfhydryl oxidase activity. inhibition, % (test concentration not listed). purified ALR, DTT oxidation, H2O2 HRP-luminol luminescence. P55789. 290,000 compounds, 3.8% hits;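 active means mean replicate inhibition above about 79%, with every replicate also reaching it, limit read from the data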
Target sequence (P55789 whole entry, looked up): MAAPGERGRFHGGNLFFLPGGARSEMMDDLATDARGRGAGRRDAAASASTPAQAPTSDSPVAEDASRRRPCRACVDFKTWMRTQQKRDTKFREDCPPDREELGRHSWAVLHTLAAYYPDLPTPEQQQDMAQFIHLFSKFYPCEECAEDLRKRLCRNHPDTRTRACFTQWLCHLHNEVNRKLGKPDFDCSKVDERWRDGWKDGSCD
CAL PDZ FP-1 – human CAL PDZ-peptide interaction inhibition; Q9HD26; purified CAL PDZ, TMR-peptide fluorescence polarization, 1 h; inhibition, % at 20 µM; 330,000 compounds, 0.02% hits; AID 504414;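 active means highest replicate inhibition of at least 40%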
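Test system: tagged CAL PDZ domain / Buffer or medium: sodium phosphate/NaCl buffer pH 7.4 with TCEP, IgG, Thesit / Reagent: TMR-labelled reporter peptide T*-PRC34 bound in PDZ groove / Compound dosing: single point, 20 µM / Schedule: 1 h incubation at room temperature before polarization reading / Technique: fluorescence polarization (mP) / Benchmarks: unlabelled peptide, DMSO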
Rtt109 HAT inh – C. albicans Rtt109 histone acetyltransferase inhibition; purified Rtt109/Vps75, ThioGlo CoA-SH fluorescence, 4 h; Q5AAJ8; inhibition, % at 34.9 µM; 330,000 compounds, 0.16% hits; AID 540336;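 active means inhibition of at least 50% in every replicate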
Target sequence (Q5AAJ8 whole entry, looked up): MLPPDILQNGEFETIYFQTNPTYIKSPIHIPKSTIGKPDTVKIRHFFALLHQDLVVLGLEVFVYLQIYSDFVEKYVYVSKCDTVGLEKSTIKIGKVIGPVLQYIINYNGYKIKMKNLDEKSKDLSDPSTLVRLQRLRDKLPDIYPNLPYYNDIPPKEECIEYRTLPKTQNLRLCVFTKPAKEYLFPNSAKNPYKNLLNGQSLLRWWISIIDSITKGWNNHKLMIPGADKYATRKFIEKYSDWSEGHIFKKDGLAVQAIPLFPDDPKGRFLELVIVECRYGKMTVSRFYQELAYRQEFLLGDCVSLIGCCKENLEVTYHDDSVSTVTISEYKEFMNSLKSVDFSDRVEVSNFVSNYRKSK
CAL PDZ FP-2 – inhibitors of human CAL PDZ peptide binding. Q9HD26. purified CAL PDZ, TMR-peptide fluorescence polarization, 1 h. inhibition, % at 24.9 µM. 300,000 compounds, 0.92% hits. AID 602252;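 active means mean inhibition of at least 30% with at least half of replicates also reaching 30%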
Dyrk1A ADPGlo – inhibitors of rat Dyrk1A kinase | 310,000 compounds, 0.43% hits | Q63470 | AID 504441 | ADP-Glo luminescence, NFATc1 peptide | inhibition, % at 12.5 µM; in the data active means inhibition above about 50%
Dyrk1A artifact – interferes with ADP-Glo luciferase readout without Dyrk1A | shares compounds with Dyrk1A ADPGlo | ADP-Glo luciferase artifact assay, no Dyrk1A, luminescence | AC50, µM (titrated, usually from 12 µM) | 1,300 tested, under 10 active;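 active means fitted half-maximal dose AC50 no more than ten times the top valid tested dose, with luminescence dropping as dose rises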
A number is an active result; - = inactive; ? = inconclusive; . = no result given. Only some compounds are listed: those with a hit (about 4.3% of all), similar ones and a draw of the others.

SMILES	ALR H2O2 inh	CAL PDZ FP-1	Rtt109 HAT inh	CAL PDZ FP-2	Dyrk1A ADPGlo	Dyrk1A artifact
CCC(c1nnc(SCC(=O)NC2CCCCC2)n1Cc1ccccc1)N(C)C (stereo not drawn)	-	-	-	-	-	.
COc1ccc(-n2c(Cc3cccn3C)nnc2SCC(=O)Nc2ccccc2C)cc1	-	-	-	-	-	.
COc1cc2cnc(-c3ccccc3)c(-c3ccc([N+](=O)[O-])cc3)c2cc1OC	-	-	-	-	51	-
CN(C)c1ccc(N=C/C=C2/N(C)c3ccccc3C2(C)C)cc1	.	-	-	-	-	.
CNS(=O)(=O)c1cc(NC(=O)CCNC(=O)c2ccco2)ccc1C	-	-	-	-	-	.
O=C(c1cccc2c1-c1ccccc1/C2=N/O)N1CCCCC1	-	-	-	-	60	-
COc1ccc(NC(=S)N(CCc2c(C)[nH]c3ccccc23)Cc2cccnc2)cc1	.	-	-	.	60	-
OCCCNc1cc(-c2ccnc(Nc3cccc(Cl)c3)n2)ccn1	-	-	-	-	89	-
CC(Sc1nnc(CN2CCCC2)n1Cc1ccccc1)C(=O)Nc1ccc(F)c(F)c1F (stereo not drawn)	.	-	-	.	-	.
Cc1ccccc1N=Nc1c(O)n(C)c2ccccc12	-	-	-	-	.	.
COc1ccc2c(Cl)c(C(=O)N/N=C/c3ccc4c(c3)OCO4)sc2c1	-	-	-	-	-	.
CC(C)(C)NC(=O)C(=O)NNC(=O)COc1ccc(Br)cc1	-	-	-	-	-	.
O=C1NC(=O)C(c2ccccc2[N+](=O)[O-])=C1Nc1ccc(O)c(Cl)c1	99	-	-	-	87	-
COc1ccc(CNC(=O)CN2CCN(c3ccc(F)cc3)CC2)cc1	-	-	-	-	-	.
O=C(Nc1nnc(CCS(=O)(=O)c2ccc3ccccc3c2)s1)c1ccc([N+](=O)[O-])cc1	-	-	-	-	-	.
CCOC(=O)CSC1=NC(=O)/C(=C/c2ccc(OC)cc2)S1	99	-	-	-	71	-
COc1ccc(NC(=O)CCC(=O)OCc2ccc([N+](=O)[O-])cc2)cc1	-	-	.	-	-	.
COc1ccc2nc(C)c3c(c2c1)OC(C(C)(Cl)Br)C3 (stereo not drawn)	-	-	-	-	79	-
COc1ccc(NC(C)=O)cc1S(=O)(=O)NCCc1ccccn1	-	-	-	.	-	.
COc1ccccc1C(O)(C(=O)NNc1ccccc1C)c1ccccc1OC	-	-	-	-	-	.
Cc1ccc(C(=O)Nc2ccc(N3CCOCC3)nc2)cc1	-	-	-	-	-	.
CC1=CC(C)(C)NC(=S)N1C(C)c1ccccc1 (stereo not drawn)	-	-	-	-	-	.
Fc1ccc(-c2nnc3sc(C4COc5ccccc5O4)nn23)cc1 (stereo not drawn)	-	-	-	.	68	-
Cc1ccc(S(=O)(=O)/N=C2\C=C(Nc3cccc(C(=O)O)c3)C(=O)c3ccccc32)c(C)c1	-	-	-	-	76	-
COc1ccc(C(=O)CCN2CCCCCC2)cc1	-	-	-	-	-	.
SMILES	ALR H2O2 inh	CAL PDZ FP-1	Rtt109 HAT inh	CAL PDZ FP-2	Dyrk1A ADPGlo	Dyrk1A artifact
O=C1CN(N=Cc2ccco2)C(=O)N1	.	-	-	-	-	.
CC(C)S(=O)(=O)C1=NSC2=NC(=O)/C(=C\c3ccc(-c4cccc(C(=O)O)c4)o3)C(=N)N21	.	-	-	.	65	-
CCC(C)CCN1C(Nc2ccccc2)=NC[C@@H]1Cc1ccccc1 (stereo partly drawn)	-	-	-	-	57	-
CC(C)OC(=O)c1cccc(-c2ccc(C=O)o2)c1	-	-	-	-	-	.
Cc1c(/C=N/N=C2\CCC3C4CCc5cc(O)ccc5C4CCC23C)cnn1C (stereo not drawn)	-	-	-	-	-	.
CN(C)/C=C1/Oc2c(ccc3ccccc23)C1=O	-	-	-	-	60	-
COc1ccc(/C=C2/C(=O)N(c3ccccc3)N=C2C)cc1	-	.	.	.	.	.
NC1=NC(=O)/C(=C/c2ccc(-c3ccc(S(N)(=O)=O)cc3)o2)S1	-	-	-	-	77	-
COc1ccccc1CN1CCNC(=O)C1CC(=O)NCCc1cnccn1 (stereo not drawn)	-	-	-	-	-	.
Cn1c(C(=O)N2CCCC2)cc2c(=O)n(C)c3ccccc3c21	.	-	-	.	75	-
COc1ccc(-c2cn[nH]c2C)cc1	-	-	-	-	63	-
O=C(CSc1ncnc2ccccc12)NCCCO	-	-	-	-	-	.
CCCCNC(=O)[C@@H]1CSC2c3ccccc3C(=O)N21 (stereo partly drawn)	-	-	-	-	-	.
CCC(=O)Nc1c(C#N)c2nc3ccccc3nc2n1-c1ccccc1C	-	-	-	-	55	-
Nc1ccc2oc(-c3cccc4ccccc34)nc2c1	?	-	-	-	-	.
O=C(Cn1c(-c2cncs2)nc2ccccc21)NCc1ccccc1	-	-	-	-	60	-
Cc1c(N=Nc2ccc(O)cc2)c(=O)n(-c2ccccc2)n1C	-	-	-	-	-	.
Cc1ccc(-c2csc3ncnc(SCC(=O)O)c23)cc1	-	-	-	-	76	-
COC(=O)CSc1nc2nc(-c3cccs3)cc(C(F)(F)F)c2c(=O)[nH]1	.	-	-	-	-	.
COc1ccc(O)c(-c2cc(-c3ccccc3Cl)[nH]n2)c1	-	-	-	-	53	-
O=C(O)c1cccc2c1/C(=N/O)c1ccccc1-2	-	-	-	.	81	-
Cc1ccccc1Nc1cc(C)c2c(O)cccc2n1	-	-	-	.	60	-
COC(=O)c1sc2cnccc2c1N	-	-	-	-	58	-
CC1CCC(NC(=O)Cn2c(=O)oc3ccccc32)CC1 (stereo not drawn)	-	-	-	-	-	.
O=C1CN(C(=O)C2CCC(=O)N(CCc3ccc(Cl)cc3)C2)CCN1 (stereo not drawn)	-	-	-	-	54	-
SMILES	ALR H2O2 inh	CAL PDZ FP-1	Rtt109 HAT inh	CAL PDZ FP-2	Dyrk1A ADPGlo	Dyrk1A artifact
CCCOc1ccc(/C=N/NC(=O)CN2CCCCC2)cc1	-	-	-	.	71	-
O=C(Nc1nc2ccc([N+](=O)[O-])cc2s1)C1CCCO1 (stereo not drawn)	-	-	-	-	66	-
CN(CC(=O)Nc1ccc(F)c(F)c1F)C(=O)C1CCC1	-	-	-	-	-	.
CCN1CCN(Cc2ccc(NC(=O)c3ccc(C)c(NC(=O)c4csc(-c5ccncc5)n4)c3)cc2C(F)(F)F)CC1	-	-	-	-	68	-
O=C1CCN2C=Nc3cccc4ccc1c2c34	-	-	-	-	73	-
O=[N+]([O-])c1ccc(O)c(/C=N/n2c(-c3ccccc3)n[nH]c2=S)c1	93	-	-	-	57	-
COc1ccc(C=C2SC(=S)NC2=O)cc1	.	-	-	-	76	-
CN1CCN(CCCNC(=O)Nc2ccc([N+](=O)[O-])cc2)CC1	-	-	-	-	-	.
O=S(=O)(c1ccc2ccccc2c1)N(CC1CO1)c1ccccc1 (stereo not drawn)	-	-	-	-	-	.
O=c1c2ccccc2sn1-c1ccccc1	-	-	-	-	-	.
